PolyA inh – yeast polyadenylation inhibition | S. cerevisiae SKY197-pL101 polyadenylation reporter, beta-gal luminescence; efflux-impaired pdr1/pdr3 knockout yeast; score 100 = 6 SD above DMSO | activity score, % at 12 µM | 0.02% of 300,000 active | AID 1875;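 active = lowest replicate activity score at least 50, where 100 means six control SD above control mean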;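 note: yeast exposed to compound for 9 h at 30 °C; higher score means more reporter readthrough which indicates perturbed polyadenylation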
Arrestin-AP2 inh – inhibitors of human beta-arrestin and AP2 interaction | AID 504490 | inhibition, % at 10 µM | 0.31% of 340,000 active | FITC-arrestin peptide / GST-AP2 beads, flow cytometry; AP2 beta2 appendage carries R879A mutation;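 active = inhibition above a set limit, near 3 SD of compounds lacking own fluorescence, cut at about 54% in these data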;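 note: plate controls were DMSO wells for no effect and 5 µM unlabelled arrestin peptide for full effect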
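Measured by: flow cytometry, FL1 (488/535 nm); Material: AP2 appendage R879A on GSH beads; Evaluation: percent response; Timing: pre-incubation 12 min, peptide binding 1 h, room temperature; Also added: 50 nM FITC-arrestin peptide; Medium: PBS with 0.05% Tween 20 and 0.1% BSA.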
ALR inh – blocks human ALR sulfhydryl oxidase activity. P55789. inhibition, % (concentration not given with the values). AID 485317. purified ALR, DTT oxidation, H2O2 HRP-luminol luminescence. 3.8% of 290,000 active;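 active = mean replicate inhibition above about 79%, with every replicate also reaching it, limit read from the data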
DSG3 Ab inh – blocks pemphigus antibody binding to human desmoglein-3 | 0.48% of 310,000 active | binding (percent of control), % at 10 µM | AID 588358 | DSG3-coupled beads, scFv-anti-DSG3-GFP binding, flow cytometry; hits give low values | P32926;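 active = binding more than 3 SD below its plate's average and above zero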;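 note: hits lower antibody fragment binding to DSG3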
NLRP3 yeast inh – NALP3 inhibition in yeast; AID 2825; 0.39% of 330,000 active; inhibition, % at 10 µM; Yeast reconstituted NLRP3/ASC/caspase-1, beta-gal luminescence, 24 h;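 active = inhibition of 50% or more; inactive = inhibition below 50%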;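 note: plate controls were induced DMSO wells for no effect and uninduced yeast grown without galactose for full effect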
NALP1 inh – inhibitors of NALP1 inflammasome in yeast; S. cerevisiae NALP1/ASC/caspase-1 growth, X-gal OD620, 72 h; inhibition, % at 10 µM; 0.61% of 280,000 active; in the data active = inhibition mostly above about 24%, no sharp cut-off; inactive = mostly below about 32%
Active calls of the source: *; . = no result shown. An excerpt weighted towards active compounds, which were near 4.6% of everything screened.

SMILES	PolyA inh	Arrestin-AP2 inh	ALR inh	DSG3 Ab inh	NLRP3 yeast inh	NALP1 inh
COc1ccc(C(=O)N2c3cc4c(cc3C(C)=CC2(C)C)OCO4)cc1	-19.6	3.9	.	97.4	.	26.3*
CCOc1ccc(N2CC(C(=O)NC3CCSC3=O)CC2=O)cc1 (configuration not stated)	-0.8	1.1	.	115.0	38.6	10.5
CC(=O)Nc1ccc(S(=O)(=O)NNC(=O)C(=O)NNc2ccccn2)cc1	-6.4	2.6	.	92.0	10.3	-7.3
Nc1nc(-c2ccc3c(c2)CCCC3)cs1	.	8.4	98.5*	91.1	24.2	21.7
O=C1CCC([N+](=O)[O-])C(c2ccc(C(F)(F)F)cc2)N1 (configuration not stated)	23.0	-19.6	9.8	.	12.0	.
CCCCn1c(N)c(N(CC(C)C)C(=O)CCNC(=O)c2ccc(Br)cc2)c(=O)[nH]c1=O	-8.2	-10.5	-4.3	106.2	-2.8	.
CSCC(=O)Nc1nc(-c2ccc3c(c2)OCCO3)cs1	2.7	-8.9	56.1	97.9	27.7	-8.4
CC(=O)c1ccc(NC(=O)CSc2nnc(-c3ccco3)c(-c3ccco3)n2)cc1	0.6	12.8	99.4*	97.9	6.9	6.5
Cc1ccc(NC(=O)CN(C)C(=O)COC(=O)c2ccc(Cl)cc2O)cc1	.	5.4	-0.4	95.9	-8.9	.
CCOC(=O)CN1C(=O)C(CC)Oc2ccccc21 (configuration not stated)	1.6	-5.2	-5.4	112.8	-11.8	7.4
CCOC(=O)c1c(NC(C)=O)sc2c(OCC(O)CNC(C)(C)C)c(Br)ccc12 (configuration not stated)	-10.8	2.5	-58.3	110.5	15.1	26.1*
O=C(CN1CCOCC1)NNc1c2ccccc2nc2ccccc12	27.5	1.5	98.4*	.	11.4	-7.6
CC(C)(C)c1ccc(C(=O)NC2CCS(=O)(=O)C2)cc1 (configuration not stated)	-10.5	4.2	.	102.3	12.0	-151.5
COc1ccc(NC(=O)CSc2nc3[nH]ncc3c(=O)n2-c2ccccc2OC)cc1OC	12.8	5.6	-16.0	121.2	-7.6	14.5
CCCc1cc2nnc(SCC(=O)N(C)C3CCCCC3)n2c(N)n1	-19.0	2.2	0.8	.	4.0	14.6
O=[N+]([O-])c1ccc(N2CCCCC2)cc1N1CCOCC1	-9.7	7.1	1.3	100.8	19.9	3.3
COc1ccc(CC(=O)N(C)Cc2ccc(C(C)(C)C)cc2)cc1S(=O)(=O)N1CCOCC1	-9.7	0.3	2.2	113.4	1.3	3.8
Cc1ccc(C(=O)C2=C(O)C(=O)N(Cc3cccnc3)C2c2ccc(Br)cc2)o1 (configuration not stated)	-5.9	-1.4	5.2	.	12.3	2.2
CCOC(=O)C1CCN(C(=O)c2ccccc2)c2scc(-c3ccccc3)c2C1=O (configuration not stated)	.	.	.	105.2	.	.
COc1ccccc1Oc1ccc2c(c1)C(=O)N(c1ccc(O)cc1)C2=O	.	-9.3	16.6	100.5	3.6	28.4*
Cc1ccc(CSC2=NCCN2C(=O)c2ccco2)cc1	0.0	3.9	94.5*	105.7	5.9	22.6
CC1CCC(C(C)C)C2=C1C(C#N)(C#N)C(C#N)(C#N)C(c1ccccc1)N2 (configuration not stated)	25.9	11.1	94.4*	107.2	21.0	-4.1
COc1cc(/C=N/n2c(-c3n[nH]c4c3CCC4)n[nH]c2=S)ccc1O	-6.7	-1.9	99.4*	99.4	-0.1	.
CC(=O)Nc1cccc(-c2csc(Nc3ccccn3)n2)c1	3.3	-10.0	-10.1	70.0*	18.0	9.7
CCOc1nc(Oc2cccc(C(=O)O)c2)nc(Oc2cccc(C(=O)O)c2)n1	-5.8	-3.8	97.1*	106.3	9.5	-6.1
CC(N=Cc1c(O)c2ccccc2oc1=O)C(=O)O (configuration not stated)	-6.9	-0.1	-1.6	51.3*	11.7	8.4
CCOC(=O)Cn1ccc2cc(S(=O)(=O)N3CCCC3)ccc21	.	.	.	98.8	.	.
COc1ccc(-n2nc(C(=O)O)nc2-c2ccccc2)cc1	19.4	-7.6	99.8*	109.2	10.1	10.1
COc1ccnc(N2CCN(c3cccc(C(F)(F)F)c3)CC2)c1C#N	2.5	-1.9	-8.6	79.2*	11.9	-1.7

Source: PubChem
